Compounds with a hit are over-represented: about 2.4% of the library has one in this group of screens.
Jurkat NFkB inh – lowers PMA/ionomycin-induced NF-kB signal in Jurkat cells | PMA/ionomycin-induced NF-kB luciferase reporter, luminescence | inhibition, % at 4 µM | 330,000 compounds, 0.53% hits; in the data active = inhibition above about 50%
NR2E3 ag-1 – activates human photoreceptor nuclear receptor NR2E3; 320,000 compounds, 0.12% hits; inhibition of corepressor binding, % at 4.78 µM; GST-NR2E3/biotin-RetCOR TR-FRET, 1536-well; Q9Y5X4; AID 2300;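 active = percent inhibition above the cutoff of mean plus 3 SD of all tested compounds, set per screening campaign, cut at about 20% in these data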;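 also: 0% = DMSO wells and 100% = biotin wells as full block of FRET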
Target sequence (Q9Y5X4 whole entry, looked up): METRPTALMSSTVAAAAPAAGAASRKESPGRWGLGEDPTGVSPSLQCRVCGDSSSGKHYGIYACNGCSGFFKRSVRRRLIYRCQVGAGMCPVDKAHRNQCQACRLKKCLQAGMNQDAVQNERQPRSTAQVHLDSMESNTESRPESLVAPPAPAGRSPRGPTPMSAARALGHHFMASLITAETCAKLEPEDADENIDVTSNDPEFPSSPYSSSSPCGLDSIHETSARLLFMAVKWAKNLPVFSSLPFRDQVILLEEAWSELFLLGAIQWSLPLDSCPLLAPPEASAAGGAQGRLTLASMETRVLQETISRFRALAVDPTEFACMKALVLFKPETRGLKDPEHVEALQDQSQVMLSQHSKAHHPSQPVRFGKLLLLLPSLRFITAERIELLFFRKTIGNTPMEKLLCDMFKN
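Material: NR2E3–RetCOR corepressor complex / Amount: 1.35 nM GST-NR2E3 / Medium: Tris pH 7.5 / Compound: single nominal compound dose of 4.8 µM / Incubation: 5 h at 4 °C / Technique: TR-FRET, Eu(K)-anti-GST donor, streptavidin-D2 acceptor, ex 340, em 617/671 nm / Read-out basis: percent loss of FRET ratio relative to control wells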
aDG glyco up – increases alpha dystroglycan glycosylation | Pro5-aDG cells, alpha-DG glycosylation AlphaScreen (IIH6); 0% Pro5, 100% B10-LARGE cell signal | activation, % at 10 µM | 360,000 compounds, 0.22% hits | AID 624168;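 active = activation of at least 8% versus controls, or a plate z-score of at least 8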;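 also: Pro5 are CHO cells carrying HIG-tagged alpha-DG that lacks glycosylation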
697 NFkB inh – inhibitors of the PMA/ionomycin-induced NF-kB reporter in 697 B cells; 697 B-cell NF-kB luciferase reporter, 16 h; inhibition, % at 4 µM; 330,000 compounds, 0.33% hits; AID 435022; in the data active = inhibition above about 35%
MPTP inh – permeability transition pore inhibition. isolated mouse mitochondria, Ca2+ swelling absorbance, 30 min. inhibition, % at 10 µM. 360,000 compounds, 1.4% hits;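 active = inhibition of 50% or more, scaled per plate between neutral and stimulator controls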;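 also: 0% = DMSO wells given calcium and 100% = 1 mM EGTA wells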
NR2E3 ag-2 – agonists of human NR2E3 nuclear receptor | AID 602229 | 360,000 compounds, 0.35% hits | Q9Y5X4 | CHO-S Gal4-NCOR/VP16-NR2E3 two-hybrid, luciferase | inhibition of corepressor binding, % at 3.98 µM;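 active = inhibition above the mean of all tested compounds plus 3 SD, cut at about 70% in these data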;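 also: 0% = DMSO with NR2E3 transfected cells and 100% = cells lacking NR2E3 construct; higher means lower luciferase signal from less NR2E3 corepressor binding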
Jurkat NFkB conf – lowers PMA/ionomycin-induced NF-kB signal in Jurkat cells; inhibition, % at 4 µM; shares compounds with Jurkat NFkB inh; 2,700 compounds, 27% hits; AID 435020; Jurkat NF-kB luciferase, 16 h;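 active = inhibition reaching about 45% at 4 µM in either replicate, limit read from the data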;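 also: plate controls were PMA/ionomycin stimulated DMSO wells for no effect and unstimulated DMSO wells for full effect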
Active calls of the source: *.

Results for O=C(Nc1ccn(Cc2ccccc2F)n1)c1ccc(COc2ccc(Br)cc2)cc1 ?
Jurkat NFkB inh: 53*; NR2E3 ag-1: -1; aDG glyco up: 4; 697 NFkB inh: -30; MPTP inh: 5; NR2E3 ag-2: -73; Jurkat NFkB conf: 52*

Results for COc1ccccc1NC(=S)N(Cc1ccco1)Cc1cc2cc(C)c(C)cc2[nH]c1=O ?
Jurkat NFkB inh: 67*; NR2E3 ag-1: -1; aDG glyco up: 0; 697 NFkB inh: -17; MPTP inh: 0; NR2E3 ag-2: -58; Jurkat NFkB conf: 5

How did Cc1cccc(NC(=S)/N=C(\N)Nc2nc(C)c3ccccc3n2)c1 do in these assays?
Jurkat NFkB inh: 5; NR2E3 ag-1: 4; aDG glyco up: 1; 697 NFkB inh: -12; MPTP inh: 33; NR2E3 ag-2: -38

What do the screens show for `COc1ccc2cc(CN(CC3CCCO3)C(=S)Nc3ccccc3)c(=O)[nH]c2c1` (stereo not given)?
Jurkat NFkB inh: 50; NR2E3 ag-1: 2; aDG glyco up: 0; 697 NFkB inh: 6; MPTP inh: -4; NR2E3 ag-2: -20; Jurkat NFkB conf: 9

Results for COc1ccc(NS(=O)(=O)c2cc(NC(=O)c3ccc(=O)[nH]c3)ccc2N2CCCC2)cc1 ?
Jurkat NFkB inh: 63*; NR2E3 ag-1: 2; aDG glyco up: 0; 697 NFkB inh: -46; MPTP inh: 1; NR2E3 ag-2: -22; Jurkat NFkB conf: 19

How did Cc1ccc(S(=O)(=O)N2CCCCC2CCNC(=O)C(=O)NCCc2ccco2)cc1 (stereo not given) do in these assays?
Jurkat NFkB inh: 60*; NR2E3 ag-1: 0; aDG glyco up: 0; 697 NFkB inh: -15; MPTP inh: 1; NR2E3 ag-2: -42; Jurkat NFkB conf: 25

How did Cc1ccccc1S(=O)(=O)Nc1ncnc2ccccc12 do in these assays?
Jurkat NFkB inh: -7; NR2E3 ag-1: 4; aDG glyco up: 0; 697 NFkB inh: 3; MPTP inh: -2; NR2E3 ag-2: -17

What do the screens show for `Cc1ccc(COc2ccccc2-c2cc(C(=O)N/N=C/c3cccnc3)[nH]n2)cc1`?
Jurkat NFkB inh: 53*; NR2E3 ag-1: 0; aDG glyco up: 0; 697 NFkB inh: -12; MPTP inh: 0; NR2E3 ag-2: -23; Jurkat NFkB conf: -2

Results for Cc1cccc(N2CCN(Cc3cn(C)nc3-c3ccccc3F)CC2)n1 ?
Jurkat NFkB inh: 54*; NR2E3 ag-1: 2; aDG glyco up: 0; 697 NFkB inh: -30; MPTP inh: 2; NR2E3 ag-2: -94; Jurkat NFkB conf: 28

Results for COc1cc(C(F)(F)F)nc(-c2ccccn2)n1 ?
Jurkat NFkB inh: 2; NR2E3 ag-1: 2; aDG glyco up: 0; 697 NFkB inh: -3; MPTP inh: 0; NR2E3 ag-2: -18

How did COc1ccccc1-n1cnnc1SCC(=O)Nc1cc(C(C)(C)C)nn1-c1ccccc1 do in these assays?
Jurkat NFkB inh: -6; NR2E3 ag-1: 2; aDG glyco up: 0; 697 NFkB inh: -7; MPTP inh: 0; NR2E3 ag-2: 12

What do the screens show for `CC(=O)c1cc2c(cc1NC(=O)C1CN(C(C)=O)c3ccccc3O1)OCO2` (stereo not given)?
Jurkat NFkB inh: -23; aDG glyco up: 0; 697 NFkB inh: -8; MPTP inh: -2; NR2E3 ag-2: -39

Results for CCOC(CNC(=O)CN1C(=O)COc2ccc(S(=O)(=O)N3CCOCC3)cc21)OCC ?
Jurkat NFkB inh: 1; NR2E3 ag-1: -2; aDG glyco up: 0; 697 NFkB inh: -2; MPTP inh: -2; NR2E3 ag-2: -10

How did CCOP(=O)(c1ccc(N(C)C)cc1)C(O)c1ccccc1F (stereo not given) do in these assays?
Jurkat NFkB inh: -7; NR2E3 ag-1: 1; aDG glyco up: 0; 697 NFkB inh: -5; MPTP inh: 1; NR2E3 ag-2: -23

Results for CCOc1ccc(N(C)S(=O)(=O)c2ccc(-c3cc(C)no3)s2)cc1 ?
Jurkat NFkB inh: 58*; NR2E3 ag-1: 0; aDG glyco up: 0; 697 NFkB inh: -61; MPTP inh: 0; NR2E3 ag-2: 20; Jurkat NFkB conf: 52*

Results for Cc1cccc(S(=O)(=O)Nc2ccc(-c3nc4ccc(C)cc4s3)cc2)c1 ?
Jurkat NFkB inh: -179; NR2E3 ag-1: 1; aDG glyco up: 0; 697 NFkB inh: -165; MPTP inh: 5; NR2E3 ag-2: -122; Jurkat NFkB conf: -52

What do the screens show for `CCOC(=O)CSCC(=O)Nc1nnc(-c2cccc([N+](=O)[O-])c2)s1`?
Jurkat NFkB inh: 15; NR2E3 ag-1: 2; aDG glyco up: 0; 697 NFkB inh: 24; MPTP inh: 0; NR2E3 ag-2: -16

How did C=C(Cl)COc1ccc2c(CCCC)cc(=O)oc2c1 do in these assays?
Jurkat NFkB inh: -15; NR2E3 ag-1: 3; aDG glyco up: 0; 697 NFkB inh: -9; MPTP inh: 2; NR2E3 ag-2: -40

Results for COc1ccc(-c2nn(-c3ccccc3)cc2CNC(=O)c2cccc([N+](=O)[O-])c2)cc1 ?
Jurkat NFkB inh: 6; NR2E3 ag-1: 5; aDG glyco up: 0; 697 NFkB inh: -7; MPTP inh: 8; NR2E3 ag-2: -26

Results for O=C(NC1CCN(Cc2ccccc2)CC1)c1ccc(S(=O)(=O)NCc2ccco2)cc1 ?
Jurkat NFkB inh: 51*; NR2E3 ag-1: 0; aDG glyco up: 0; 697 NFkB inh: -34; MPTP inh: 24; NR2E3 ag-2: -7; Jurkat NFkB conf: 10

What do the screens show for `COC(=O)C1=CN(c2ccc3c(c2)OCO3)C(N)=C(C#N)C1c1cccc(F)c1` (stereo not given)?
aDG glyco up: 0; MPTP inh: 1

Results for O=C(N/N=C/c1c(O)ccc2ccccc12)c1ccc(Br)o1 ?
Jurkat NFkB inh: 52*; NR2E3 ag-1: 3; aDG glyco up: 1; 697 NFkB inh: -2; MPTP inh: 10; NR2E3 ag-2: -81; Jurkat NFkB conf: 62*

What do the screens show for `Cc1cccn2c(=O)c3cc(C(=O)NC4CCCCC4)n(C)c3nc12`?
Jurkat NFkB inh: 17; NR2E3 ag-1: -1; aDG glyco up: 0; 697 NFkB inh: -19; MPTP inh: -1; NR2E3 ag-2: 11

How did Oc1ccccc1-c1nc(NCc2ccco2)c2ccccc2n1 do in these assays?
Jurkat NFkB inh: -9; NR2E3 ag-1: -2; aDG glyco up: 0; 697 NFkB inh: 2; MPTP inh: 22; NR2E3 ag-2: -38

Screening data (PubChem BioAssay)
